Results from ChEMBL document CHEMBL4689842, “EUbOPEN Chemogenomics Library wave 1” (2021).

Test system: U2OS
Assay: Multiplex assay against U2OS
Type: toxicity, cell-based
Conditions: human
How it was run: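 Per cents of healthy-nucleus cells form the tubulin, mitochondrial-mass and membrane-permeability phenotype values. Live cells were stained at seeding with Hoechst33342, BioTracker Green Microtubule Cytoskeleton Dye, MitoTracker Red and Annexin V Alexa Fluor 680. After compound addition they were imaged on a CQ1 microscope at 37°C and 5% CO2, and CellPathfinder machine-learning gating split them into Hoechst high-intensity objects or normal cells, normal cells into healthy, pyknosed or fragmented nuclei, and pyknosed cells into mitotic or apoptotic.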

[1] = 12 h, 1 µM, compound concentration 1 uM, replicate 1
[2] = 12 h, 1 µM, compound concentration 1 uM, replicate 2
[3] = 12 h, 10 µM, compound concentration 10 uM, replicate 1
[4] = 12 h, 10 µM, compound concentration 10 uM, replicate 2
[5] = 24 h, 1 µM, compound concentration 1 uM, replicate 1
[6] = 24 h, 1 µM, compound concentration 1 uM, replicate 2
[7] = 24 h, 10 µM, compound concentration 10 uM, replicate 1
[8] = 24 h, 10 µM, compound concentration 10 uM, replicate 2

SMILES: Cc1c(Nc2ccc(S(=O)(=O)N3CCN(C)CC3)cc2F)nc2ccc(Nc3cnn(C4CC4)c3)cn2c1=O
- Population Apoptotic (%) [1]: 50%
- Population Fragmented Nuclei (%) [1]: 7%
- Population Healthy Nuclei (%) [1]: 81%
- Population Hoechst High Intensity Objects (%) [1]: 3%
- Population Membrane Permeable-Phenotype (%) [1]: 58%
- Population Mitochondria Different-Phenotype (%) [1]: 9%
- Population Mitotic Cells (%) [1]: 50%
- Population Normal (%) [1]: 96%
- Population Pyknosed Nuclei (%) [1]: 11%
- Population Tubulin-Different-Phenotype (%) [1]: 53%
- Total Cell Count [1]: 194
- Population Apoptotic (%) [2]: 0%
- Population Fragmented Nuclei (%) [2]: 3%
- Population Healthy Nuclei (%) [2]: 93%
- Population Hoechst High Intensity Objects (%) [2]: 6%
- Population Membrane Permeable-Phenotype (%) [2]: 40%
- Population Mitochondria Different-Phenotype (%) [2]: 18%
- Population Mitotic Cells (%) [2]: 100%
- Population Normal (%) [2]: 93%
- Population Pyknosed Nuclei (%) [2]: 3%
- Population Tubulin-Different-Phenotype (%) [2]: 34%
- Total Cell Count [2]: 124
- Population Apoptotic (%) [3]: 27%
- Population Fragmented Nuclei (%) [3]: 2%
- Population Healthy Nuclei (%) [3]: 91%
- Population Hoechst High Intensity Objects (%) [3]: 3%
- Population Membrane Permeable-Phenotype (%) [3]: 7%
- Population Mitochondria Different-Phenotype (%) [3]: 21%
- Population Mitotic Cells (%) [3]: 72%
- Population Normal (%) [3]: 96%
- Population Pyknosed Nuclei (%) [3]: 5%
- Total Cell Count [3]: 459
- Population Apoptotic (%) [4]: 37%
- Population Fragmented Nuclei (%) [4]: 9%
- Population Healthy Nuclei (%) [4]: 82%
- Population Hoechst High Intensity Objects (%) [4]: 15%
- Population Membrane Permeable-Phenotype (%) [4]: 9%
- Population Mitochondria Different-Phenotype (%) [4]: 32%
- Population Mitotic Cells (%) [4]: 62%
- Population Normal (%) [4]: 84%
- Population Pyknosed Nuclei (%) [4]: 7%
- Population Tubulin-Different-Phenotype (%) [4]: 20%
- Total Cell Count [4]: 603
- Population Apoptotic (%) [5]: 50%
- Population Fragmented Nuclei (%) [5]: 10%
- Population Healthy Nuclei (%) [5]: 80%
- Population Hoechst High Intensity Objects (%) [5]: 1%
- Population Membrane Permeable-Phenotype (%) [5]: 37%
- Population Mitochondria Different-Phenotype (%) [5]: 15%
- Population Mitotic Cells (%) [5]: 50%
- Population Normal (%) [5]: 98%
- Population Pyknosed Nuclei (%) [5]: 9%
- Population Tubulin-Different-Phenotype (%) [5]: 33%
- Total Cell Count [5]: 275
- Population Apoptotic (%) [6]: 42%
- Population Fragmented Nuclei (%) [6]: 6%
- Population Healthy Nuclei (%) [6]: 87%
- Population Hoechst High Intensity Objects (%) [6]: 5%
- Population Membrane Permeable-Phenotype (%) [6]: 19%
- Population Mitochondria Different-Phenotype (%) [6]: 10%
- Population Mitotic Cells (%) [6]: 57%
- Population Normal (%) [6]: 94%
- Population Pyknosed Nuclei (%) [6]: 6%
- Population Tubulin-Different-Phenotype (%) [6]: 19%
- Total Cell Count [6]: 152
- Population Apoptotic (%) [7]: 50%
- Population Fragmented Nuclei (%) [7]: 3%
- Population Healthy Nuclei (%) [7]: 91%
- Population Hoechst High Intensity Objects (%) [7]: 2%
- Population Membrane Permeable-Phenotype (%) [7]: 5%
- Population Mitochondria Different-Phenotype (%) [7]: 15%
- Population Mitotic Cells (%) [7]: 50%
- Population Normal (%) [7]: 97%
- Population Pyknosed Nuclei (%) [7]: 5%
- Population Tubulin-Different-Phenotype (%) [7]: 26%
- Total Cell Count [7]: 480
- Population Apoptotic (%) [8]: 30%
- Population Fragmented Nuclei (%) [8]: 5%
- Population Healthy Nuclei (%) [8]: 85%
- Population Hoechst High Intensity Objects (%) [8]: 11%
- Population Membrane Permeable-Phenotype (%) [8]: 10%
- Population Mitochondria Different-Phenotype (%) [8]: 26%
- Population Mitotic Cells (%) [8]: 69%
- Population Normal (%) [8]: 88%
- Population Pyknosed Nuclei (%) [8]: 9%
- Population Tubulin-Different-Phenotype (%) [8]: 20%
- Total Cell Count [8]: 644
